Assay results gathered from unrelated publications.
CDK5: Cyclin-dependent kinase 5 (CDK5, Homo sapiens, UniProt Q00535)
CDK5 with p35: Cyclin-dependent kinase 5, with p35 (CDK5, Homo sapiens, UniProt Q00535)

Structure (SMILES)	target	test	setting	endpoint	result
Nc1ncc(-c2nc(N3CCOCC3)nc(N3CCOCC3)n2)c(C(F)F)n1	CDK5	binding, competition with immobilised ligand	10 µM	remaining binding	100%
Cn1cc(-c2cccc(N3CCc4c(sc5c4CC(C)(C)C5)C3=O)c2CO)cc(Nc2ccncn2)c1=O	CDK5 with p35	enzyme activity, inhibitor	1 µM	inhibition	3%
COc1ncccc1-c1cnn2ccc(N3CCN(C(=O)OC(C)C)CC3)nc12	CDK5	binding, competition with immobilised ligand	1 µM	remaining binding	100%
Cn1cc(-c2cc(F)cc(N3CCn4c(cc5c4CCCC5)C3=O)c2CO)cc(Nc2ccc(N3CCN(C4COC4)CC3)cn2)c1=O	Cyclin-dependent kinase 5, with p25 (CDK5, Homo sapiens, UniProt Q00535)	enzyme activity, inhibitor	0.1 µM	inhibition	9%
N#CC1(c2ccccn2)CCN(Cc2cc(C(=O)O)c(=O)n3ccccc23)CC1	CDK5	cell-free assay, competition with immobilised ligand	1 µM	remaining binding	100%
CC(C)(C)c1cc(C=C(C#N)C#N)cc(Br)c1O	CDK5 with p35	enzyme activity, inhibitor	0.5 µM	remaining activity	102%
Cc1nn(C)cc1-c1nc2c(N3CCN(Cc4ccc(Cl)cc4)CC3)c(Cl)cnc2[nH]1	CDK5	binding, competition with immobilised ligand	1 µM	remaining binding	76%
Cn1cncc1[C@](O)(COc1ccc(C#N)cc1-c1ccc(OC(F)(F)F)cc1)c1ccc(C#N)cc1	CDK5	cell-free assay, competition with immobilised ligand	1 µM	remaining binding	92%
